# Data published in article PMC12525009 (The Febs Journal, 2025).
# Key:
# Format in all cases: binding
# MsrQ [1] = target: T1, MsrQ (Escherichia coli, UniProt P76343); experiment: HPLC of flavin released by heat denaturation of purified protein; conditions: co-purified; 1 μM holoprotein (heme content)
# T1 sequence (P76343 1-211): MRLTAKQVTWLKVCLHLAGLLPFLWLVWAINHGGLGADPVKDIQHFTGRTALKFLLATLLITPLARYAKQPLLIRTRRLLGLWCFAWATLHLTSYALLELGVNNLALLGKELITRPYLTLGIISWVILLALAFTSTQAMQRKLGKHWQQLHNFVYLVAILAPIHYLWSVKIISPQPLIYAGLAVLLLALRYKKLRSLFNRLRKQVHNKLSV
# MsrQ [2] = target: T1, MsrQ; experiment: quinone extraction of purified protein, HPLC-ECD-MS; conditions: co-purified from E. coli; per holoprotein (heme content); pH 7.6, LMNG
# How it was run: (§1)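 Ni-NTA-purified MsrQ, in 50 mM Tris/HCl pH 7.6 with 0.004% LMNG, was quantified by heme content (pyridine hemochromogen, 556 nm). Quinones were extracted from […] protein with methanol/KCl, using 80 pmol UQ10 as internal standard. Two petroleum ether extractions were pooled, dried under N2 and taken up in ethanol. Fractions equal to 5 and 20 μg protein were run on HPLC-ECD-MS (m/z 500–900). MK8 was quantified against an MK7 curve (2–100 pmol) and UQ8 against a UQ10 standard.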
# MsrQ [3] = target: T1, MsrQ; experiment: as above; conditions: co-purified from E. coli; per holoprotein (heme content); pH 7.6, LMNG; remark: listed apart in the source
# How it was run: as §1
structure (smiles),measurement,setting,value
Cc1cc2nc3c(=O)[nH]c(=O)nc-3n(C[C@H](O)[C@H](O)[C@H](O)COP(=O)(O)O)c2cc1C [FMN],FMN concentration in 1 μM MsrQ,MsrQ [1],0.90 µM
CC(C)=CCC/C(C)=C/CC/C(C)=C/CC/C(C)=C/CC/C(C)=C/CC/C(C)=C/CC/C(C)=C/CC/C(C)=C/CC1=C(C)C(=O)c2ccccc2C1=O [MK8],"MK8/MsrQ ^b , ^d",MsrQ [2],0.090 ± 0.020 mol MK8 per mol MsrQ
COC1=C(OC)C(=O)C(C/C=C(\C)CC/C=C(\C)CC/C=C(\C)CC/C=C(\C)CC/C=C(\C)CC/C=C(\C)CC/C=C(\C)CCC=C(C)C)=C(C)C1=O [UQ8],"UQ8/MsrQ ^b , ^c",MsrQ [3],0.45 ± 0.06 mol UQ8 per mol MsrQ
